Screens from PubChem.
The list is not random: actives were taken first. Their share in the collection is about 1.5%.
EBI2 block: EBI2 receptor antagonists, beta-arrestin recruitment, primary screen, cell-based, luminescence, 7a,25-OHC stimulation, uHTS. inhibition, % at 5 µM. G-protein coupled receptor 183 (Homo sapiens), P32249. 7a,25-OHC stimulated. AID 651636, 2012. 0.81% of 360,000 active; in the data active = inhibition above about 38%;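 also: enzyme fragment complementation signal reports receptor beta-arrestin coupling in cells; 0% = agonist plus DMSO wells and 100% = wells without agonist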
Target sequence (P32249 whole entry, looked up, the tested form may be a part): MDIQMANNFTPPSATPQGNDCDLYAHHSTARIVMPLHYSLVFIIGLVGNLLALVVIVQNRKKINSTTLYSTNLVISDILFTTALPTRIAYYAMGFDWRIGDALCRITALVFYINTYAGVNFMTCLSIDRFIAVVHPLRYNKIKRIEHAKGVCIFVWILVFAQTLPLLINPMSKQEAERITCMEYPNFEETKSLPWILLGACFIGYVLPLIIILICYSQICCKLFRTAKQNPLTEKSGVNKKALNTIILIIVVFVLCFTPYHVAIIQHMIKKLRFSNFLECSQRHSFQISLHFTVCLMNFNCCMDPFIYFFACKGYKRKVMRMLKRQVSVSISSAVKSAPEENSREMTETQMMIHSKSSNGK
CXCR6 inh: CXCR6 receptor inhibitors, primary screen, cell-based, beta-arrestin, luminescence, CHO-K1 PathHunter, 1536-well | inhibition, % at 20 µM | AID 602244, 2012 | C-X-C chemokine receptor type 6 (Homo sapiens), O00574 | 0.36% of 360,000 active; in the data active = inhibition above about 34%, passing the limit was not always enough;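 also: antagonist mode with CXCL16 agonist at 10 nM final; 0% = 10 nM CXCL16 with DMSO and 100% = unstimulated wells without agonist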
Target sequence (O00574 whole entry, looked up): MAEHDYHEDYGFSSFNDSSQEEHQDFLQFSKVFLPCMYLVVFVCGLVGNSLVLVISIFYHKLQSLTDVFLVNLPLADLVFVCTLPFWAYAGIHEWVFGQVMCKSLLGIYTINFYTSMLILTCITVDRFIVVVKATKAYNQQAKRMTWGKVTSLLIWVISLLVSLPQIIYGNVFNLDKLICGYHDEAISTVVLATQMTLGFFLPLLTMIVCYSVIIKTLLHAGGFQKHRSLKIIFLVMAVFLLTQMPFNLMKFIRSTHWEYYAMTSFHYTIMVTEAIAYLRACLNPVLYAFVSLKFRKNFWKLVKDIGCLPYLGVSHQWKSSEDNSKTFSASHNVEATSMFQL
CCR6 antag: CCR6 receptor antagonists, primary screen, cell-based, CHO-K1, luminescence, beta-arrestin, uHTS; C-C chemokine receptor type 6 (Homo sapiens), P51684; CHO-K1 CCR6 PathHunter beta-arrestin, CCL20-stimulated; inhibition, % at 20 µM; 0.49% of 340,000 active; AID 493098, 2011;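 active = compounds whose inhibition of the agonist-driven luminescence signal at 20 µM reaches about 50%, limit read from the data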;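 also: cells stimulated with CCL20 at 14 nM final; plate controls were DMSO with CCL20 for no effect and DMSO without agonist for full effect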
APJ antagonist: antagonists of human apelin receptor APJ, primary screen, CHO-K1 cells, beta-arrestin complementation, luminescence | AID 2521, 2010 | P35414 | inhibition, % at 20 µM | 0.32% of 330,000 active;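 active = inhibition above about 40% at 20 µM, limit read from the data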;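 also: cells challenged with 10 nM apelin-13 agonist together with compound; plate controls were apelin-13 plus DMSO wells for no effect and DMSO wells lacking apelin-13 for full effect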
APJ ag: agonists of human apelin receptor APJ, primary screen, CHO-K1 cells, PathHunter beta-arrestin, luminescence; P35414; 0% DMSO wells, 100% apelin; activation, % at 20 µM; 0.11% of 330,000 active;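 active = activation more than six SD over the plate average, tested at 20 µM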;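 also: 0% = DMSO alone and 100% = apelin-13 at 10 nM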
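Assay system: CHO-K1 cells stably expressing ProLink-tagged human APJ and arrestin–beta-gal acceptor. Compound dosing: 20 µM single point, 1% DMSO. Times: 16-18 h seeding, 90 min dark compound exposure, 60 min detection. Detection: beta-gal luminescence. Evaluation: APJ–arrestin association signal. Controls: negative DMSO alone, positive Apelin-13 at 10 nM.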
CXCR6 confirm: CXCR6 receptor antagonists, confirmation, cell-based, single concentration, beta-arrestin, luminescence; shares compounds with CXCR6 inh; 65% of 700 active; CHO-K1 CXCR6 PathHunter beta-arrestin; inhibition, % at 20 µM; AID 602409, 2012;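 active = mean inhibition over four retests above 40%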;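 also: receptor stimulated with 10 nM CXCL16 agonist; beta-galactosidase fragment complementation upon beta-arrestin recruitment to receptor; plate controls were CXCL16 plus DMSO for no effect and DMSO without CXCL16 for full effect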
The depositor's hits bear a star.

What do the screens show for `O=C(C(=O)N1CCN(C/C=C/c2ccccc2)CC1)c1ccccc1`?
EBI2 block: 9.2

How did OC(CN1CCN(c2ncc(C(F)(F)F)cc2Cl)CC1)c1ccccc1 (configuration not stated) do in these assays?
EBI2 block: -0.3; CXCR6 inh: -8.2; CCR6 antag: 0.8; APJ antagonist: -2.1; APJ ag: -2.5

What do the screens show for `CC(C)N(C)c1ncnc2c1ncn2[C@H]1CN(Cc2ccncc2)C[C@@H](CO)O1`?
EBI2 block: 9.9; CXCR6 inh: 2.5

How did Cc1ccccc1N1CC(C(=O)Nc2ccc(S(=O)(=O)NCC3CCCO3)cc2)CC1=O (configuration not stated) do in these assays?
EBI2 block: 0.5; CXCR6 inh: 2.1; CCR6 antag: -9.9; APJ antagonist: -0.6; APJ ag: -3.8

Results for O=[N+]([O-])c1cc2no[n+]([O-])c2cc1N1CCCCC1 ?
EBI2 block: -29.8; CXCR6 inh: 99.6*; CCR6 antag: 106.2*; CXCR6 confirm: 93.3*

What do the screens show for `CCOC(=O)C(C)C1(O)c2ccccc2-c2ncccc21` (configuration not stated)?
EBI2 block: -1.8; CXCR6 inh: 5.4; CCR6 antag: -16.4; APJ antagonist: 9.7; APJ ag: -0.7

What do the screens show for `COc1ccc(CCNC(=O)COC(=O)Cc2ccc(OC)cc2)cc1`?
EBI2 block: 15.5; CXCR6 inh: 63.0*; CCR6 antag: 10.9; APJ antagonist: -20.3; APJ ag: -4.4; CXCR6 confirm: 1.4

What do the screens show for `Cc1ccccc1N(CC(=O)NCC1CCCO1)C(=O)C1(C)CC(=O)N=C2C=CC=CN21` (configuration not stated)?
EBI2 block: -7.5; CXCR6 inh: 47.0*; CCR6 antag: 5.8; APJ antagonist: 13.6; APJ ag: -4.7; CXCR6 confirm: 20.5

What do the screens show for `CC1(C)CC[C@]2(C(=O)n3ccnc3)CC[C@]3(C)[C@H](C(=O)C=C4[C@@]5(C)C=C(C#N)C(=O)C(C)(C)[C@@H]5CC[C@]43C)[C@@H]2C1`?
EBI2 block: 28.5; CXCR6 inh: 54.8*; CCR6 antag: 57.3*; CXCR6 confirm: 58.2*

What do the screens show for `COC(=O)c1ccc(CN2C(=O)NC3(CCCc4ccccc43)C2=O)o1` (configuration not stated)?
EBI2 block: -0.6; CXCR6 inh: 45.9*; CCR6 antag: 31.1; APJ antagonist: 4.8; APJ ag: -0.6; CXCR6 confirm: -5.4

What do the screens show for `COc1ccc(N(CC(=O)NC2CCCC2)S(=O)(=O)c2c(C)[nH]c(=O)[nH]c2=O)cc1`?
EBI2 block: -0.9; CXCR6 inh: 35.3*; CCR6 antag: 7.3; APJ antagonist: -60.8; APJ ag: -2.7; CXCR6 confirm: 8.0

How did COc1ccc(NC(=O)Nc2ccc3c(c2)C(=O)N([C@@H](C)CO)C[C@@H](C)[C@@H](CN(C)CC2CCCCC2)O3)cc1 do in these assays?
EBI2 block: 3.4; CXCR6 inh: 14.5; CCR6 antag: 8.4; APJ antagonist: 17.0; APJ ag: -2.4

How did O=C(NNc1ccc(C(F)(F)F)cc1[N+](=O)[O-])c1ccc(NS(=O)(=O)c2ccc(F)cc2)cc1 do in these assays?
EBI2 block: 5.8; CXCR6 inh: 47.6*; CCR6 antag: 57.5*; CXCR6 confirm: 38.9

How did CC1(Oc2ccc(Cl)cc2)CCN(Cc2ccc(-c3ccccn3)cc2)C1 (configuration not stated) do in these assays?
EBI2 block: -10.8; CXCR6 inh: -1.1

Results for O=C(c1ccc(Br)s1)N1CCN(c2ncccn2)CC1 ?
EBI2 block: -4.7; CXCR6 inh: 41.4*; CCR6 antag: 5.7; APJ antagonist: -8.8; APJ ag: -5.2; CXCR6 confirm: 2.7

Results for Cc1cc(C)cc(NC(=O)c2cccnc2)c1 ?
EBI2 block: -2.8; CXCR6 inh: 40.5*; CCR6 antag: 12.7; APJ antagonist: -3.6; APJ ag: 1.6; CXCR6 confirm: 4.7

What do the screens show for `O=C(NCc1ccc2c(c1)OCO2)c1nc(S(=O)(=O)Cc2ccccc2F)ncc1Cl`?
EBI2 block: 24.1; CXCR6 inh: 70.3*; CCR6 antag: 48.6; APJ antagonist: 17.8; APJ ag: 6.2; CXCR6 confirm: 62.1*

What do the screens show for `CC1Oc2ccc(C#N)cc2N(Cc2cccc(F)c2)C1=O` (configuration not stated)?
EBI2 block: -3.7; CXCR6 inh: 5.9

How did O=C(C(=Cc1ccc(F)cc1)C(=O)c1ccccc1)c1ccccc1 do in these assays?
EBI2 block: 25.2; CXCR6 inh: 42.3*; CXCR6 confirm: 58.5*

How did CCOc1ccc2[nH]c(=O)c(CN(Cc3ccco3)Cc3nnnn3Cc3ccccc3)cc2c1 do in these assays?
EBI2 block: -4.9; CXCR6 inh: 0.6; CCR6 antag: 20.1; APJ antagonist: 18.8; APJ ag: -3.5

How did Cc1ccccc1CN1C(=O)CSCC1(C)C(=O)NC(C)C (configuration not stated) do in these assays?
EBI2 block: 3.2

What do the screens show for `Cc1ccc(OCC(=O)c2ccc3c(c2)CCCC3)cc1C`?
EBI2 block: 41.9; CXCR6 inh: -2.1; CCR6 antag: 18.5; APJ antagonist: 10.2; APJ ag: -3.4

Results for CC[C@@H](C)[C@H](NC(=O)OC(C)(C)C)c1nnc(S(=O)(=O)Cc2cc(C)ccc2C)o1 ?
EBI2 block: 11.7; CXCR6 inh: 37.0; CCR6 antag: 47.5; APJ antagonist: 14.2; APJ ag: 0.0

What do the screens show for `COc1ccc(C(C)(NC(C)=O)c2nc(-c3ccc(F)cc3OC)cs2)cc1` (configuration not stated)?
EBI2 block: 8.9; CXCR6 inh: 9.4

What do the screens show for `COC(=O)[C@]1(C)N[C@H](CN(C)C(=O)C2CCCCC2)[C@@H]2C(=O)N(C)C(=O)[C@@H]21`?
EBI2 block: -2.8; CXCR6 inh: 0.0; CCR6 antag: 3.9; APJ antagonist: 7.9; APJ ag: -1.7

What do the screens show for `CCOC(=O)N1CCN(S(=O)(=O)c2cccc3ccc(C)nc23)CC1`?
EBI2 block: -4.0; CXCR6 inh: 84.3*; CCR6 antag: -3.2; APJ antagonist: -0.3; APJ ag: 1.5; CXCR6 confirm: 14.6

What do the screens show for `COc1ccc(Nc2ncccc2C(=O)O)cc1`?
EBI2 block: -3.1; CXCR6 inh: 69.5*; CCR6 antag: -34.6; APJ antagonist: -1.4; APJ ag: 0.5; CXCR6 confirm: 17.4

Results for C=C1C(=O)[C@]23C[C@H]1CCC2[C@@]1(C)C(C[C@@H]3O)[C@](C)(C(=O)OC)CC[C@@H]1O (some centres not stated) ?
EBI2 block: 37.8; CXCR6 inh: 55.4*; CXCR6 confirm: 69.8*
